Measured values reported in ChEMBL document CHEMBL1157476, “A novel class of cycloalkano[b]pyridines as potent and orally active opioid receptor-like 1 antagonists with minimal binding affinity to the hERG K+ channel” (J Med Chem, 2008).
Blank lines part the entries; values can stand above or below the compound they belong to. The source made the active and inactive calls. The calls are words filed in the database; no cut-off is given here.

Assays:
Canis familiaris [1] = assay: Cardiovascular activity in anesthetized dog assessed as corrected QT interval at 1 mg/kg, iv dosed for 10 mins measured after 20 mins relative to baseline; format: functional, Canis lupus familiaris
How it was run: (§1)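 Isoflurane-anesthetized dogs (n = 1 or 3) given cumulative iv doses as saline solutions, each infused over 10 min; 2 and 7 mg/kg doses given 20 min after the prior administration. QTc measured at 0, 10 and 20 min after dosing, expressed as percent change from baseline for each dog. Peak plasma levels taken after each dose.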

Canis familiaris [2] = assay: Cardiovascular activity in anesthetized dog assessed as corrected QT interval at 2 mg/kg, iv dosed for 10 mins measured after 20 mins relative to baseline; format: functional, Canis lupus familiaris; how it was run: as §1
Canis familiaris [3] = assay: Cardiovascular activity in anesthetized dog assessed as corrected QT interval at 7 mg/kg, iv dosed for 10 mins measured after 20 mins relative to baseline; format: functional, Canis lupus familiaris; how it was run: as §1
[4] = Metabolic stability in rat hepatocyte after 30 mins; format: ADME, cell-based; details: rat hepatocytes, read-out: Stability
How it was run: (§2)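 Compound incubated 30 min with rat hepatocytes or cryopreserved human hepatocytes; percent parent remaining reported; rat as mean of duplicates, human as mean of three experiments.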

[5] = Metabolic stability in cryopreserved human hepatocyte after 30 mins; format: ADME, cell-based; details: cryopreserved human hepatocytes, read-out: Stability; how it was run: as §2
[6] = Plasma clearance in Sprague-Dawley rat at 0.65 mg/kg, iv; format: ADME, organism-based; set-up: dose 0.65 mg/kg, route intravenous
How it was run: (§3)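 Fasted Sprague-Dawley rats (n = 3) given an intravenous solution in water at 3 or 0.65 mg/kg; plasma pharmacokinetic parameters from the IV arm.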

[7] = Half life in Sprague-Dawley rat at 0.65 mg/kg, iv; format: ADME, organism-based; set-up: dose 0.65 mg/kg, route intravenous; details: in vivo; how it was run: as §3
Rattus norvegicus = assay: AUC (0 to infinity) in Sprague-Dawley rat at 0.65 mg/kg, iv; format: ADME, organism-based, Plasma; set-up: time infinity, dose 0.65 mg/kg, route intravenous; details: in vivo
How it was run: (§4)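 Fasted Sprague-Dawley rats (n = 3) received a single intravenous dose. Plasma exposure was expressed as AUC from zero to infinity, in µM·h. The same study also yielded clearance, half-life and steady-state volume of distribution, with oral dosing run in parallel.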

[8] = Volume of distribution at steady state in Sprague-Dawley rat at 0.65 mg/kg, iv; format: ADME, organism-based; set-up: dose 0.65 mg/kg, route intravenous; details: in vivo, read-out: Vdss; how it was run: as §3
[9] = Bioavailability in Sprague-Dawley rat at 3 mg/kg, iv; format: ADME, organism-based; details: in vivo, po, in the assay text read “po” for “iv”
How it was run: (§5)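 Fasted Sprague-Dawley rats (n = 3) dosed orally as a solution in water (10 or 3 mg/kg), with matching intravenous arms at 3 or 0.65 mg/kg; F from oral versus IV exposure.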

[10] = Plasma clearance in Beagle dog at 1 mg/kg, iv; format: ADME, organism-based, Canis lupus familiaris; set-up: dose 1 mg/kg, route intravenous
How it was run: (§6)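 Fasted Beagle dogs (n = 3) given 1 mg/kg intravenously; plasma pharmacokinetic parameters derived from the IV arm.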

[11] = Half life in Beagle dog at 1 mg/kg, iv; format: ADME, organism-based, Canis lupus familiaris; set-up: dose 1 mg/kg, route intravenous; details: in vivo; how it was run: as §6
[12] = AUC (0 to infinity) in Beagle dog at 1 mg/kg, iv; format: ADME, organism-based, Canis lupus familiaris; set-up: time infinity, dose 1 mg/kg, route intravenous; details: plasma; how it was run: as §6
[13] = Volume of distribution at steady state in Beagle dog at 1 mg/kg, iv; format: ADME, organism-based, Canis lupus familiaris; set-up: dose 1 mg/kg, route intravenous; details: in vivo, read-out: Vdss; how it was run: as §6
Mu-type opioid receptor = Mu-type opioid receptor (Homo sapiens, UniProt P35372); assay: Displacement of [3H]diprenorphin from human cloned mu opioid receptor expressed in CHO cells; format: cell-based
How it was run: (§7)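 Radioligand displacement from CHO cells stably expressing cloned human receptors: [3H]diprenorphin for mu, [3H]U-69593 for kappa, [3H][D-Ala2,D-Leu5]enkephalin for delta; IC50; three independent determinations, each in duplicate.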

[14] = target: Kappa-type opioid receptor (Homo sapiens, UniProt P41145); assay: Displacement of [3H]U69593 from human cloned kappa opioid receptor expressed in CHO cells; format: cell-based; how it was run: as §7
[15] = target: Delta-type opioid receptor (Homo sapiens, UniProt P41143); assay: Displacement of [3H][D-Ala2,D-Leu5]enkephalin from human cloned delta opioid receptor expressed in CHO cells; format: cell-based; how it was run: as §7
Mus musculus [16] = assay: Reversal of ORL agonist-induced locomotor activity in CD1 mouse at 10 mg/kg, po after 60 mins; format: functional
How it was run: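 Mice (n = 6) dosed orally at 10 mg/kg, then given an ORL1 agonist. Locomotor activity counted over 60 min against vehicle control and agonist-only groups. Result expressed as % reversal of the agonist-induced reduction in locomotion.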

[17] = Plasma concentration in rat at 10 mg/kg, po after 1 hrs; format: ADME, organism-based; set-up: dose 10 mg/kg, route oral
How it was run: (§8)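 Oral dose 10 mg/kg; plasma and brain collected 1 h after administration and drug concentrations measured, n = 3 per group.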

Brain = assay: Drug level in rat brain at 10 mg/kg, po after 1 hrs; format: ADME, organism-based; set-up: dose 10 mg/kg, route oral; details: in vivo; how it was run: as §8
Plasma = details: dog, in vivo, iv, 1 mg/kg, 20 min
in vivo [18] = details: dog, plasma, iv, 1 mg/kg
in vivo [19] = details: dog, plasma, iv, 2 mg/kg
in vivo [20] = details: dog, plasma, iv, 7 mg/kg
physchem [21] = details: buffer, pH 7.4
physchem [22] = assay: physchem
[23] = Bioavailability in Beagle dog at 3 mg/kg, po; details: in vivo
Nociceptin receptor [24] = target: T1, Nociceptin receptor (Homo sapiens, UniProt P41146); assay: Displacement of [125I][Tyr14]nociceptin from human ORL1 expressed in CHO cells; format: cell-based
[25] = target: Voltage-gated inwardly rectifying potassium channel KCNH2 (Homo sapiens, UniProt Q12809)
Mus musculus [26] = assay: Inhibition of ORL1 agonist-induced hypolocomotion in mouse at 3 mg/kg, sc; format: functional, organism-based; set-up: dose 3 mg/kg
[27] = Plasma clearance in Sprague-Dawley rat at 3 mg/kg, iv; format: ADME, organism-based; set-up: dose 3 mg/kg, route intravenous; how it was run: as §3
[28] = Half life in Sprague-Dawley rat at 3 mg/kg, iv; format: ADME, organism-based; set-up: dose 3 mg/kg, route intravenous; details: in vivo; how it was run: as §3
[29] = AUC (0 to infinity) in Sprague-Dawley rat at 3 mg/kg, iv; format: ADME, organism-based; set-up: time infinity, dose 3 mg/kg, route intravenous; details: plasma; how it was run: as §4
[30] = Volume of distribution at steady state in Sprague-Dawley rat at 3 mg/kg, iv; format: ADME, organism-based; set-up: dose 3 mg/kg, route intravenous; details: in vivo, read-out: Vdss; how it was run: as §3
[31] = Bioavailability in Sprague-Dawley rat at 10 mg/kg, iv; format: ADME, organism-based; details: in vivo, po, in the assay text read “po” for “iv”; how it was run: as §5
Nociceptin receptor [32] = target: T1, Nociceptin receptor; assay: Antagonist activity at human ORL1 expressed in CHO cells assessed as effect on nociceptin-induced GTPgammaS binding; format: functional, cell-based

Sequence of Voltage-gated inwardly rectifying potassium channel KCNH2 (Q12809 whole entry): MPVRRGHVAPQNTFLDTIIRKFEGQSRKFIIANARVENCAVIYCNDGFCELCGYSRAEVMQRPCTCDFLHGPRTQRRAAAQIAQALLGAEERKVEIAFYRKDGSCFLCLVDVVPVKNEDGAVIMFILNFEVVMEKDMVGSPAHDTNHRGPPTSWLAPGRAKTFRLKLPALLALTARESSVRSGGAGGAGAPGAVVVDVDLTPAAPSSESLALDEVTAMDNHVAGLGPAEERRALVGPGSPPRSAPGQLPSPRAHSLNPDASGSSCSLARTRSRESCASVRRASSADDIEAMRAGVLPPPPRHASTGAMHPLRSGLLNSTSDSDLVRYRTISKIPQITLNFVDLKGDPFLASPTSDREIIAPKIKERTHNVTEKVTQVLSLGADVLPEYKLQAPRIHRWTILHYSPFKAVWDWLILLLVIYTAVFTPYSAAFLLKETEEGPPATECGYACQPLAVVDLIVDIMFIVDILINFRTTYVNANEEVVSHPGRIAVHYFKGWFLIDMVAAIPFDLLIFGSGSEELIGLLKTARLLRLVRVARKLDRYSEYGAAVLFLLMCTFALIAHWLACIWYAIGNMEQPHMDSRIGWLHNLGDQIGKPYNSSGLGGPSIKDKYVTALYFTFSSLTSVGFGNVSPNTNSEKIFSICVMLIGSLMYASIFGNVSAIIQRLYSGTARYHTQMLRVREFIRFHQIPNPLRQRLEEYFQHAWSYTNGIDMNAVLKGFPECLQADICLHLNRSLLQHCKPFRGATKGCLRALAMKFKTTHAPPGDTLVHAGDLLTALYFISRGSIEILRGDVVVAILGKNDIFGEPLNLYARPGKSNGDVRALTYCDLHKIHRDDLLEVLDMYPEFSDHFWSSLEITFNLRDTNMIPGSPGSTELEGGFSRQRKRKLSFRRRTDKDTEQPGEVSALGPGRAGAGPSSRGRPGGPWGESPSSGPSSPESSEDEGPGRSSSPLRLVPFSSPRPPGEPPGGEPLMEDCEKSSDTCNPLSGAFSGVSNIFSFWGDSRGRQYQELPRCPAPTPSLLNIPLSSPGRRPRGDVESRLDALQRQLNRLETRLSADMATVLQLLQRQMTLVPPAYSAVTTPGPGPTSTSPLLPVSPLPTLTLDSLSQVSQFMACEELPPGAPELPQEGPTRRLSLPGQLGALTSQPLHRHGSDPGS
T1 sequence (P41146 whole entry): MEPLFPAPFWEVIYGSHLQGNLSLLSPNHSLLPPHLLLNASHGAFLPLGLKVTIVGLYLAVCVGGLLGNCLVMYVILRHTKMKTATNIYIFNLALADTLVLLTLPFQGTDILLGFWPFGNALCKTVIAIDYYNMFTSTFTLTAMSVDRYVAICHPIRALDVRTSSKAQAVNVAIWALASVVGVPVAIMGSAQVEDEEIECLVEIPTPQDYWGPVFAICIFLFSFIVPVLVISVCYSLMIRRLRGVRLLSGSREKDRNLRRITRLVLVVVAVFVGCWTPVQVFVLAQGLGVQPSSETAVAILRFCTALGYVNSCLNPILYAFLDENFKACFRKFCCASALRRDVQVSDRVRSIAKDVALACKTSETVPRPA
Sequence of Mu-type opioid receptor (P35372 whole entry): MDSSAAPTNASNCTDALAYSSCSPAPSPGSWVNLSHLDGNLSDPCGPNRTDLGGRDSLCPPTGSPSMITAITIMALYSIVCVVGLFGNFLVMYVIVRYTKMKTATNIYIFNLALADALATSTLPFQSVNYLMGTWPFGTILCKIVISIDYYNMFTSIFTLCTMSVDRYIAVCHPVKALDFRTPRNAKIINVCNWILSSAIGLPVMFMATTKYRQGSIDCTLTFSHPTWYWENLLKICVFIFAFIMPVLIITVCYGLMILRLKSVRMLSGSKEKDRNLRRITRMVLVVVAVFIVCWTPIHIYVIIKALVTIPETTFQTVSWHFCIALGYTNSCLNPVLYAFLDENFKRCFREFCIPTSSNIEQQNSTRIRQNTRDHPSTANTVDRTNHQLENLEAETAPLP
Sequence of Kappa-type opioid receptor (P41145 whole entry): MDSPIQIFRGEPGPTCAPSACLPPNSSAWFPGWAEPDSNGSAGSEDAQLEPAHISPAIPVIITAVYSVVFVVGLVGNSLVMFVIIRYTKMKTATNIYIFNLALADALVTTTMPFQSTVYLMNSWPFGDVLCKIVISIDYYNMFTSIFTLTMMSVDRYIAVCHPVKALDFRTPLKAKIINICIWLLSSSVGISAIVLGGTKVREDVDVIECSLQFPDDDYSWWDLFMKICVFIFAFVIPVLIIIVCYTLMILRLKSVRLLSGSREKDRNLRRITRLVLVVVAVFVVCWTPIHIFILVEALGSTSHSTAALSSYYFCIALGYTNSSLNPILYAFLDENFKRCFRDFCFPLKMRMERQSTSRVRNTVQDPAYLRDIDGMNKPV
Sequence of Delta-type opioid receptor (P41143 whole entry): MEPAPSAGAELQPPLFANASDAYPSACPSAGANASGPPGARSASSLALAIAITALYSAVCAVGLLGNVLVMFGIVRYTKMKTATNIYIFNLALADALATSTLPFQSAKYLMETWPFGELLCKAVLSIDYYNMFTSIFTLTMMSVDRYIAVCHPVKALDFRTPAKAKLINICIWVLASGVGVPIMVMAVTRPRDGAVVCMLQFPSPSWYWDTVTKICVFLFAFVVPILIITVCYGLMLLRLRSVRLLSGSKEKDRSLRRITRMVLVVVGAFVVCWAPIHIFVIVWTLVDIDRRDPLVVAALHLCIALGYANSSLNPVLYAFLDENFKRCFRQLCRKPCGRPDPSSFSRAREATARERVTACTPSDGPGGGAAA

Structure (SMILES): O[C@H]1C[C@H](CN2CC[C@H](c3ccc(F)cc3Cl)[C@@H](O)C2)Cc2cccnc21
Activity (Canis familiaris [1]): 1.1%
Activity (Canis familiaris [2]): 0.9%
Activity (Canis familiaris [3]): 2%
remaining at 0.5 h [4]: 30%
remaining at 0.5 h [5]: 93%
clearance [6]: 47 mL/min/kg
half-life [7]: 1.2 h
AUC (Rattus norvegicus): 0.59 µM·h
Vd [8]: 3.9 L/kg
bioavailability [9]: 13%
clearance [10]: 19 mL/min/kg
half-life [11]: 13.5 h
AUC(0-inf) [12]: 2 µM·h
Vd [13]: 10.6 L/kg
IC50 (Mu-type opioid receptor): > 10 µM
IC50 [14]: > 10 µM
IC50 [15]: > 10 µM
Activity (Mus musculus [16]): 89%
concentration at 1 h [17]: 0.03 µM
Drug uptake (Brain): 0.172 nmol/g
PPB (Plasma): 57%
concentration at 20 min (in vivo [18]): 3.48 µM
concentration at 20 min (in vivo [19]): 8.3 µM
concentration at 20 min (in vivo [20]): 29.8 µM
logD (physchem [21]): 2.3
pKa (physchem [22]): 7.4
bioavailability [23]: 39%

Ki (Nociceptin receptor [24]): 0.024 µM
Structure (SMILES): Cc1ccccc1C1CCN(C[C@@H]2CCc3cccnc3C(C)(O)C2)CC1 (stereo in doubt; form 1)

Structure (SMILES): Cc1ccccc1[C@H]1CCN(C[C@@H]2Cc3cccnc3[C@@H](O)C2)C[C@@H]1O
Ki (Nociceptin receptor [24]): 0.051 µM
IC50 [25]: > 50 µM

Structure (SMILES): Cc1ccccc1C1CCN(C[C@@H]2CCc3c(C)cccc3[C@@H](O)C2)CC1 (relative stereo)
Activity (Mus musculus [26]): inactive

Ki (Nociceptin receptor [24]): 0.011 µM
logD (physchem [21]): 2
Structure (SMILES): Cc1ccccc1C1CCN(C[C@@H]2Cc3cccnc3[C@@H](O)C2)CC1
IC50 [25]: > 50 µM

Ki (Nociceptin receptor [24]): 0.021 µM
logD (physchem [21]): 1.9
Structure (SMILES): Cc1cc(F)ccc1[C@H]1CCN(C[C@@H]2Cc3cccnc3[C@@H](O)C2)C[C@@H]1O

Structure (SMILES): Cc1ccccc1[C@@H]1CCN(C[C@@H]2CCc3cccnc3[C@@H](O)C2)C[C@H]1O
Activity (Canis familiaris [1]): 0.2%
Activity (Canis familiaris [2]): 0.2%
Activity (Canis familiaris [3]): 2%
remaining at 0.5 h [4]: 6%
remaining at 0.5 h [5]: 62%
clearance [27]: 91 mL/min/kg
half-life [28]: 0.9 h
AUC(0-inf) [29]: 1.6 µM·h
Vd [30]: 6.3 L/kg
bioavailability [31]: 11%
PPB (Plasma): 62%
concentration at 20 min (in vivo [18]): 2.26 µM
concentration at 20 min (in vivo [19]): 4.9 µM
concentration at 20 min (in vivo [20]): 17.9 µM
logD (physchem [21]): 2.2
pKa (physchem [22]): 7.8

Ki (Nociceptin receptor [24]): 0.0011 µM
IC50 (Nociceptin receptor [32]): 0.027 µM
Structure (SMILES): O[C@H]1C[C@H](CN2CCC(c3ccccc3Cl)CC2)CCc2cccnc21
IC50 [25]: 1.5 µM

Ki (Nociceptin receptor [24]): 0.049 µM
logD (physchem [21]): 1.3
Structure (SMILES): Cc1ccccc1C1CCN(C[C@@H]2CCc3cccnc3C(=O)C2)CC1

Ki (Nociceptin receptor [24]): 0.0035 µM
IC50 (Nociceptin receptor [32]): 0.0057 µM
logD (physchem [21]): 3
Structure (SMILES): Cc1ccccc1[C@@H]1CCN(C[C@@H]2CCc3cccnc3[C@@H](O)C2)C[C@H]1C

Ki (Nociceptin receptor [24]): 0.03 µM
Structure (SMILES): O[C@H]1C[C@H](CN2CCC(c3ccccc3)CC2)CCc2cccnc21
IC50 [25]: 11 µM

Structure (SMILES): Cc1ccccc1[C@@H]1CCN(C[C@@H]2CCc3cccnc3[C@@H](O)C2)C[C@H]1CO
Activity (Canis familiaris [1]): -0.1%
Activity (Canis familiaris [2]): 0.1%
Activity (Canis familiaris [3]): 11.3%

Ki (Nociceptin receptor [24]): 0.017 µM
logD (physchem [21]): 2.9
Structure (SMILES): Cc1ccccc1C1CCN(C[C@@H]2CCc3cccnc3C(C)(O)C2)CC1 (stereo in doubt; form 2)

Ki (Nociceptin receptor [24]): 0.025 µM
logD (physchem [21]): 3.1
Structure (SMILES): Cc1ccccc1C1CCN(C[C@@H]2CCc3cccnc3C3(C2)OCCO3)CC1

Ki (Nociceptin receptor [24]): 0.00047 µM
IC50 (Nociceptin receptor [32]): 0.0016 µM
logD (physchem [21]): > 4
Structure (SMILES): O[C@H]1C[C@H](CN2CCC(c3c(Cl)cccc3Cl)CC2)CCc2cccnc21
IC50 [25]: 0.94 µM

Ki (Nociceptin receptor [24]): 0.0044 µM
IC50 (Nociceptin receptor [32]): 0.005 µM
Structure (SMILES): O[C@H]1C[C@H](CN2CC[C@H](c3ccc(F)cc3Cl)[C@@H](O)C2)CCc2cccnc21
